Reference: ChEMBL document CHEMBL1125037, “Synthesis and antihypertensive activity of 4-(1,2-dihydro-2-oxo-1-pyridyl)-2H-1-benzopyrans and related compounds, new potassium channel activators” (1990)

Tested on: Rattus norvegicus
Assay: Antihypertensive effect after 1 mg/kg (po) administration in conscious spontaneously hypertensive rat (over a time period of 0-210 minutes).
Type: functional
Outline: (§1)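 Male Okamoto-strain SHR (280-330 g, blood pressure >180 mmHg), conscious and unrestrained, given 1 mg/kg orally as a screening dose. Mean arterial pressure was recorded directly and continuously via an aortic catheter from 1 h before to 3.5 h after dosing. The effect is the mean of the maximum individual changes over 3.5 h; N ≥ 3.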

Structure (SMILES) | Max fall in blood pressure
CC1(C)C=C(n2ncccc2=O)c2cc(C#N)ccc2O1 | 23 mmHg
CC1(C)Oc2ccc(-c3ccncc3)cc2C(N2CCCC2=O)[C@@H]1O (some centres undefined) | 20 mmHg
CC1(C)C=C(n2ccccc2=O)c2cc(C(=N)S)ccc2O1 | 23 mmHg
CC1(C)Oc2ccc(C#N)cc2C(n2cnccc2=O)[C@@H]1O (some centres undefined) | 19 mmHg
CC1(C)C=C(n2cc(Cl)ccc2=O)c2cc(C#N)ccc2O1 | 23 mmHg
CC(=O)Nc1cccn([C@@H]2c3cc(C#N)ccc3OC(C)(C)[C@H]2O)c1=O | 22 mmHg
N#Cc1ccc2c(c1)C(n1ccccc1=O)=CC1(CCCC1)O2 | 26 mmHg
CC1(C)C=C(n2ccc(=O)cc2)c2cc(C#N)ccc2O1 | 48 mmHg
CC1(C)Oc2ccc(/C=C/C#N)cc2[C@@H](n2ccccc2=O)[C@@H]1O | 25 mmHg
CC1(C)Oc2ccc(C#N)cc2[C@@H](n2cc([N+](=O)[O-])ccc2=O)[C@@H]1O | 23 mmHg
CC1(C)Oc2ccc(C#N)cc2C(n2ccc3ccccc3c2=O)[C@@H]1O (some centres undefined) | 24 mmHg
CC1(C)C=C(n2cc([N+](=O)[O-])ccc2=O)c2cc(C#N)ccc2O1 | 27 mmHg
CC1(C)Oc2ccc(C#N)cc2C(n2ccc(=O)cc2)[C@@H]1O (some centres undefined) | 21 mmHg
CC1(C)Oc2ccc(C#N)cc2[C@@H](n2cc(N)ccc2=O)[C@@H]1O | 34 mmHg
COC1=C(n2ccccc2=O)c2cc(C#N)ccc2OC1(C)C | 22 mmHg
CC1(C)C=C(N2CCCCS2(=O)=O)c2cc(C#N)ccc2O1 | 25 mmHg
O=c1ccccn1C1=CC2(CCCCC2)Oc2ccc([N+](=O)[O-])cc21 | 22 mmHg

Structure (SMILES) | Max fall in blood pressure
CC1(C)Oc2ccc(C#N)cc2C(n2cccnc2=O)[C@@H]1O (some centres undefined) | 20 mmHg
CC1(C)Oc2ccc(/N=C/c3ccc([N+](=O)[O-])cc3)cc2C(N2CCCC2=O)[C@@H]1O (some centres undefined) | 26 mmHg
COC(=O)c1ccc2c(c1)[C@@H](n1ccccc1=O)[C@H](O)C(C)(C)O2 | 49 mmHg
CC1(C)Oc2ccc(C#N)cc2C(n2ccccc2=O)C1=O (centres undefined) | 20 mmHg
CC1(C)Oc2ccc(C#N)cc2[C@@H](n2cc(Cl)ccc2=O)[C@@H]1O | 37 mmHg
CC1(C)Oc2ccc(C#N)cc2C(n2ncc3ccccc3c2=O)[C@@H]1O (some centres undefined) | 38 mmHg
CC1(C)Oc2ccc(C#N)cc2[C@@H](n2cccc(C(=O)O)c2=O)[C@@H]1O | 24 mmHg
CC1(C)Oc2ccc(C#N)cc2C(n2ccc(=O)nc2)[C@@H]1O (some centres undefined) | 18 mmHg
CC1(C)Oc2ccc(-c3ccncc3)cc2[C@@H](n2ccccc2=O)[C@@H]1O | 24 mmHg
CC(=O)c1ccc2c(c1)[C@@H](n1ccccc1=O)[C@H](O)C(C)(C)O2 | 38 mmHg
CCOC(=O)c1ccc(=O)n(C2c3cc(C#N)ccc3OC(C)(C)[C@H]2O)n1 (some centres undefined) | 24 mmHg
CC1(C)Oc2ccc(C#N)cc2C(N2CCCCS2(=O)=O)[C@@H]1O (some centres undefined) | 30 mmHg
CC(=O)OC1=C(n2ccccc2=O)c2cc(C#N)ccc2OC1(C)C | 21 mmHg
CC1(C)Oc2ccc(C(=N)S)cc2C(N2CCCC2=O)[C@@H]1O (some centres undefined) | 22 mmHg
CC1(C)Oc2ccc(C#N)cc2[C@H](n2ccccc2=O)[C@@H]1O | 26 mmHg
CC1(C)C=C(n2ccccc2=O)c2cc(C=O)ccc2O1 | 35 mmHg
CC1(C)C=C(n2ccc(=O)[nH]c2=O)c2cc(C#N)ccc2O1 | 23 mmHg

Tested on: Rattus norvegicus
Assay: Antihypertensive effect after 1 mg/kg (po) administration in conscious spontaneously hypertensive rat (over a time period of 0-210 min).
Type: functional, organism-based
Parameters: dose 1 mg/kg
Outline: as §1

Structure (SMILES) | Max fall in blood pressure
O=c1ccccn1[C@@H]1c2cc([N+](=O)[O-])ccc2OC2(CCCCC2)[C@H]1O | Not significant
CCOc1ccn([C@@H]2c3cc(C#N)ccc3OC(C)(C)[C@H]2O)c(=O)c1 | Not significant
CC1(C)C=C(n2cc(Cl)cc(Cl)c2=O)c2cc(C#N)ccc2O1 | Not significant
CC1(C)Oc2ccc(C=O)cc2[C@@H](n2ccccc2=O)[C@@H]1O | Not significant
O=c1ccccn1C1=CC2(CCCC2)Oc2ccc([N+](=O)[O-])cc21 | Not significant
CC1(C)C=C(n2ccccc2=O)c2cc(C(N)=O)ccc2O1 | Not significant
CC1(C)Oc2ccc(C#N)cc2[C@@H](n2cc(Br)cc(Br)c2=O)[C@@H]1O | Not significant
CC1(C)Oc2ccc(/C=C/c3ccc(C#N)cc3)cc2[C@@H](n2ccccc2=O)[C@@H]1O | Not significant
CC1(C)Oc2ccc(C#N)cc2[C@@H](n2ccc(OCc3ccccc3)cc2=O)[C@@H]1O | Not significant
CC1(C)Oc2ccc(-c3nc4cc[nH]cc-4n3)cc2C(N2CCCC2=O)[C@@H]1O (some centres undefined) | Not significant
CC1(C)Oc2ccc(-c3nn[nH]n3)cc2C(N2CCCC2=O)[C@@H]1O (some centres undefined) | Not significant
CC1(C)C=C(n2cc(Cl)c(=O)c(Cl)c2)c2cc(C#N)ccc2O1 | Not significant
CC1(C)Oc2ccc(-c3nc4ccc[nH]c-4n3)cc2C(N2CCCC2=O)[C@@H]1O (some centres undefined) | Not significant
CC1(C)Oc2ccc(-c3nc4ccccc4[nH]3)cc2C(N2CCCC2=O)[C@@H]1O (some centres undefined) | Not significant
CC1(C)Oc2ccc(C#N)cc2[C@@H](n2cccc([N+](=O)[O-])c2=O)[C@@H]1O | Not significant
CN(C)c1cccn([C@@H]2c3cc(C#N)ccc3OC(C)(C)[C@H]2O)c1=O | Not significant
CC1(C)C=C(n2ccc3ccccc3c2=O)c2cc(C#N)ccc2O1 | Not significant
CC1(C)Oc2ccc(C#N)cc2[C@@H](N2CCC/C2=N\C(=O)c2ccncc2)[C@@H]1O | Not significant
CC1(C)C=C(n2ccc(OCc3ccccc3)cc2=O)c2cc(C#N)ccc2O1 | Not significant
Cc1csc(-c2ccc3c(c2)C(N2CCCC2=O)[C@H](O)C(C)(C)O3)n1 (some centres undefined) | Not significant
N#Cc1ccc2c(c1)[C@@H](n1ccccc1=O)[C@H](O)C1(CCCC1)O2 | Not significant
CC1(C)Oc2ccc(Br)cc2[C@@H](n2ccccc2=O)[C@@H]1O | Not significant
CC1(C)Oc2ccc(C#N)cc2C(n2ccc(=O)[nH]c2=O)[C@@H]1O (some centres undefined) | Not significant
O=c1ccccn1[C@@H]1c2cc([N+](=O)[O-])ccc2OC2(CCCC2)[C@H]1O | Not significant
CC1(C)C=C(n2cc(Br)cc(Br)c2=O)c2cc(C#N)ccc2O1 | Not significant

Structure (SMILES) | Max fall in blood pressure
CC1(C)Oc2ccc([N+](=O)[O-])cc2[C@@H](N2CCCC2=N)[C@@H]1O | Not significant
CC1(C)Oc2ccc(C#N)cc2[C@@H](n2cccc(N)c2=O)[C@@H]1O | Not significant
CC1(C)Oc2ccc(/N=C/c3ccc(C#N)cc3)cc2C(N2CCCC2=O)[C@@H]1O (some centres undefined) | Not significant
CC1(C)Oc2ccc(C#N)cc2[C@@H](n2cc(Cl)cc(Cl)c2=O)[C@@H]1O | Not significant
CCOC(=O)c1ccc2c(c1)[C@@H](n1ccccc1=O)[C@H](O)C(C)(C)O2 | Not significant
CC1(C)Oc2ccc(C#N)cc2[C@@H](n2cc(C(=O)O)ccc2=O)[C@@H]1O | Not significant
CC1(C)Oc2ccc(C#N)cc2C(n2cc(Cl)c(=O)c(Cl)c2)[C@@H]1O (some centres undefined) | Not significant
CC1(C)Oc2ccc(C#N)cc2C(N2CCC(=O)CC2)[C@@H]1O (some centres undefined) | Not significant
N#Cc1ccc2c(c1)[C@@H](n1ccccc1=O)[C@H](O)C1(CCCCC1)O2 | Not significant
CC(=O)Nc1ccc(=O)n([C@@H]2c3cc(C#N)ccc3OC(C)(C)[C@H]2O)c1 | Not significant
CC1(C)Oc2ccc(C#N)cc2[C@@H](N2CCCCC2=N)[C@@H]1O | Not significant
CC1(C)Oc2ccc(NC(=N)S)cc2C(N2CCCC2=O)[C@@H]1O (some centres undefined) | Not significant
CC1(C)Oc2ccc(C(=N)S)cc2[C@@H](n2ccccc2=O)[C@@H]1O | Not significant
COc1cccn([C@@H]2c3cc(C#N)ccc3OC(C)(C)[C@H]2O)c1=O | Not significant
CC1(C)C=C(n2ccccc2=O)c2cc(-c3ccncc3)ccc2O1 | Not significant
Cc1csc(Nc2ccc3c(c2)C(N2CCCC2=O)[C@H](O)C(C)(C)O3)n1 (some centres undefined) | Not significant
COC(=O)c1ccc2c(c1)C(n1ccccc1=O)C(=O)C(C)(C)O2 (centres undefined) | Not significant
CC1(C)CC(n2ccc(=O)cc2)c2cc(C#N)ccc2O1 (centres undefined) | Not significant
CC1(C)Oc2ccc(C(N)=O)cc2[C@]2(n3ccccc3=O)O[C@H]12 | Not significant
CC(=O)Nc1ccc(=O)n(C2=CC(C)(C)Oc3ccc(C#N)cc32)c1 | Not significant
N#Cc1ccc2c(c1)C(n1ccccc1=O)=CC1(CCCCC1)O2 | Not significant
CC1(C)Oc2ccc(C3=NCCN3)cc2C(N2CCCC2=O)[C@@H]1O (some centres undefined) | Not significant
CC(=O)Oc1cccn([C@@H]2c3cc(C#N)ccc3OC(C)(C)[C@H]2O)c1=O | Not significant
Cc1coc(-c2ccc3c(c2)C(N2CCCC2=O)[C@H](O)C(C)(C)O3)n1 (some centres undefined) | Not significant
CC1(C)Oc2ccc(/N=C/c3ccc(Cl)cc3Cl)cc2C(N2CCCC2=O)[C@@H]1O (some centres undefined) | Not significant
